Results published in ChEMBL document CHEMBL3616442, “Unconventional Knoevenagel-type indoles: Synthesis and cell-based studies for the identification of pro-apoptotic agents” (Eur J Med Chem, 2015).
Activity calls are given as the source filed them. The rule behind the calls is not given here.

Assays:
K562 [1] = test: Antiproliferative activity against human K562 cells after 3 days incubation by alamar blue method; type: functional; conditions: for GI50: K562, 72 h
Summary of the method: (§1)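 HL-60 and K562 grown in RPMI 1640, MCF-7 in DMEM, each with 10% FCS, penicillin G and streptomycin. Seeded at 4x10⁴ (HL-60, K562) or 2x10⁴ (MCF-7) cells per well with serial compound dilutions, incubated 3 days at 37 °C. Alamar blue added for 3 h at 37 °C in the dark, fluorescence read at ex 544/em 590 nm. IC50 versus untreated controls by linear regression.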

[2] = Growth inhibition of human SF539 cells after 48 hrs by sulforhodamine B assay; type: functional; conditions: SF-539, 48 h
786-0 = test: Growth inhibition of human 786-0 cells after 48 hrs by sulforhodamine B assay; type: functional; conditions: 786-0, 48 h
Summary of the method: (§2)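 NCI 60-cell-line screen. Compounds tested at five 10-fold dilutions from 10^-4 to 10^-8 M. Cells exposed for the last 48 h of a 72 h incubation, growth estimated by sulforhodamine B protein assay. GI50 is the concentration giving 50% growth inhibition. Values beyond the tested range are expressed as greater or lesser than the extreme concentration.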

NCI-H226 = test: Growth inhibition of human NCI-H226 cells after 48 hrs by sulforhodamine B assay; type: functional; conditions: NCI-H226, 48 h; summary of the method: as §2
NCI-H460 = test: Growth inhibition of human NCI-H460 cells after 48 hrs by sulforhodamine B assay; type: functional; conditions: NCI-H460, 48 h; summary of the method: as §2
CCRF-CEM [3] = test: Growth inhibition of human CCRF-CEM cells after 48 hrs by sulforhodamine B assay; type: functional; summary of the method: as §2
K562 [4] = test: Induction of apoptosis in human K562 cells by propidium iodide staining based flow cytometric analysis; type: functional
Summary of the method: (§3)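 After treatment, cells harvested, fixed in ice-cold 70% ethanol at 4 °C, stained 30 min at 37 °C in the dark with 100 µg/mL propidium iodide plus 10 µg/mL RNase A; 10,000 gated cells analysed at 488 nm with debris excluded; apoptosis followed over time; mean ± S.E.M. of three independent experiments run in triplicate.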

MCF7 [5] = test: Growth inhibition of human MCF7 cells after 48 hrs by sulforhodamine B assay; type: functional; conditions: MCF7, 48 h; summary of the method: as §2
MCF7 [6] = test: Antiproliferative activity against human MCF7 cells after 3 days incubation by alamar blue method; type: functional; conditions: for GI50: MCF7, 72 h; summary of the method: as §1
[7] = Growth inhibition of human HCC2998 cells after 48 hrs by sulforhodamine B assay; type: functional; conditions: HCC 2998, 48 h; summary of the method: as §2
[8] = Growth inhibition of human EKVX cells after 48 hrs by sulforhodamine B assay; type: functional; summary of the method: as §2
HL-60 [9] = test: Antiproliferative activity against human HL60 cells after 3 days incubation by alamar blue method; type: functional; conditions: for GI50: HL-60, 72 h; summary of the method: as §1
SK-MEL-28 [10] = test: Growth inhibition of human SK-MEL-28 cells after 48 hrs by sulforhodamine B assay; type: functional; conditions: SK-MEL-28, 48 h
OVCAR-8 = test: Growth inhibition of human OVCAR8 cells after 48 hrs by sulforhodamine B assay; type: functional; conditions: OVCAR-8, 48 h
UO-31 = test: Growth inhibition of human UO31 cells after 48 hrs by sulforhodamine B assay; type: functional; conditions: UO-31, 48 h
[11] = Growth inhibition of human SF295 cells after 48 hrs by sulforhodamine B assay; type: functional; conditions: SF-295, 48 h
NCI-H23 = test: Growth inhibition of human NCI-H23 cells after 48 hrs by sulforhodamine B assay; type: functional; conditions: NCI-H23, 48 h; summary of the method: as §2
MCF7 [12] = test: Induction of apoptosis in human MCF7 cells by propidium iodide staining based flow cytometric analysis; type: functional; conditions: TDE = time-dependent effect; summary of the method: as §3
HL-60 [13] = test: Induction of apoptosis in human HL60 cells by propidium iodide staining based flow cytometric analysis; type: functional; summary of the method: as §3
[14] = Growth inhibition of human Hs 578T cells after 48 hrs by sulforhodamine B assay; type: functional; summary of the method: as §2
M14 = test: Growth inhibition of human M14 cells after 48 hrs by sulforhodamine B assay; type: functional; conditions: M14, 48 h; summary of the method: as §2
OVCAR-5 = test: Growth inhibition of human OVCAR5 cells after 48 hrs by sulforhodamine B assay; type: functional; conditions: OVCAR-5, 48 h
OVCAR-3 = test: Growth inhibition of human OVCAR3 cells after 48 hrs by sulforhodamine B assay; type: functional; conditions: OVCAR-3, 48 h; summary of the method: as §2
UACC-62 = test: Growth inhibition of human UACC62 cells after 48 hrs by sulforhodamine B assay; type: functional; conditions: UACC-62, 48 h
MRC5 = test: Cytotoxicity against human MRC5 cells after 96 hrs by MTT assay; type: cell-based; conditions: MRC5, 96 h
Summary of the method: (§4)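 ATCC cell lines, mycoplasma-free by Hoechst staining. Haematological lines in RPMI-1640, solid-tumour and normal fibroblast lines in their own media, all with 10% FCS and antibiotics, at 37 °C in 5% CO₂. Compounds added as serial dilutions from a 100 mM DMSO stock diluted in medium. Viability by MTT after 96 h at 37 °C. Mean ± SD of three independent determinations.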

WIL2-NS = test: Cytotoxicity against human WIL2-NS cells after 96 hrs by MTT assay; type: functional, cell-based; summary of the method: as §4
DU-145 = test: Cytotoxicity against human DU145 cells after 96 hrs by MTT assay; type: functional, cell-based; conditions: DU-145, 96 h; summary of the method: as §4
K562 [15] = test: Induction of cell cycle arrest in human K562 cells assessed as accumulation at G2/M phase after 24 hrs by propidium iodide staining based flow cytometric analysis; type: functional
Summary of the method: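 Propidium iodide/RNase A flow cytometry of ethanol-fixed cells, 10,000 gated events at 488 nm; G2/M fraction measured after 18 h treatment (HL-60, MCF-7) or 24 h (K562); mean ± S.E.M. of three independent experiments.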

[16] = Cytotoxicity against human CRL7065 cells after 96 hrs by MTT assay; type: cell-based; conditions: CRL-7065, 96 h; summary of the method: as §4
MCF7 [17] = test: Cytotoxicity against human MCF7 cells after 96 hrs by MTT assay; type: functional, cell-based; conditions: MCF7, 96 h; summary of the method: as §4
[18] = Cytotoxicity against human SKMES1 cells after 96 hrs by MTT assay; type: functional, cell-based; conditions: SK-MES-1, 96 h; summary of the method: as §4
CCRF-CEM [19] = test: Cytotoxicity against human CCRF-CEM cells after 96 hrs by MTT assay; type: functional, cell-based; summary of the method: as §4
SK-MEL-28 [20] = test: Cytotoxicity against human SK-MEL-28 cells after 96 hrs by MTT assay; type: functional, cell-based; conditions: SK-MEL-28, 96 h; summary of the method: as §4
HepG2 = test: Cytotoxicity against human HepG2 cells after 96 hrs by MTT assay; type: functional, cell-based; conditions: HepG2, 96 h; summary of the method: as §4
Tubulin (Homo sapiens) = Tubulin (Homo sapiens) (UniProt P68371+Q9H4B7+P0DPH7+P68366+Q13509+Q71U36+P04350+Q3ZCM7+P07437+P68363+Q9BQE3+Q6PEY2+Q13885+Q9BVA1+Q9BUF5); test: Induction of Tubulin depolymerization in human MCF7 cells by immunofluorescence analysis; type: cell-based
Summary of the method: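 MCF-7 cells grown and treated on chamber slides, fixed in ice-cold 100% methanol, washed in PBS with 0.1% Triton X-100, blocked 30 min in 5% BSA, then mouse anti-tubulin for 1 h and Alexa 488 secondary for 1 h; DNA counterstained with 0.2 μg/mL propidium iodide for 2 min. Paclitaxel and PBOX-15 served as tubulin controls.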

CCRF-SB = test: Cytotoxicity against human CCRF-SB cells after 96 hrs by MTT assay; type: functional, cell-based; summary of the method: as §4

**Q.** For COc1ccc(-c2[nH]c3ccccc3c2C=C(C#N)C#N)cc1, which Activity (K562 [1]) is on record?
**A.** Dose-dependent effect

**Q.** What about the GI50 (K562 [1]) of the same molecule?
**A.** 4.78 µM

**Q.** What about the GI50 [2] of the same molecule?
**A.** 0.263 µM

**Q.** And the GI50 (786-0)?
**A.** 0.72 µM

**Q.** What about the GI50 (NCI-H226) of the same molecule?
**A.** 1.1 µM

**Q.** And the GI50 (NCI-H460)?
**A.** 0.359 µM

**Q.** And the GI50 (CCRF-CEM [3])?
**A.** 0.352 µM

**Q.** What about the Activity (K562 [4]) of the same molecule?
**A.** 44.4%

**Q.** What about the Activity (K562 [4]; TDE = time-dependent effect) of the same molecule?
**A.** tde

**Q.** And the GI50 (MCF7 [5])?
**A.** 0.347 µM

**Q.** What about the Activity (MCF7 [6]) of the same molecule?
**A.** Dose-dependent effect

**Q.** What about the GI50 (MCF7 [6]) of the same molecule?
**A.** > 10 µM

**Q.** And the GI50 [7]?
**A.** 0.751 µM

**Q.** And the GI50 [8]?
**A.** 0.656 µM

**Q.** What about the Activity (HL-60 [9]) of the same molecule?
**A.** Dose-dependent effect

**Q.** And the GI50 (HL-60 [9])?
**A.** 1.08 µM

**Q.** And the GI50 (SK-MEL-28 [10])?
**A.** 1.2 µM

**Q.** And the GI50 (OVCAR-8)?
**A.** 1.2 µM

**Q.** And the GI50 (UO-31)?
**A.** 2.8 µM

**Q.** What about the GI50 [11] of the same molecule?
**A.** 0.336 µM

**Q.** And the GI50 (NCI-H23)?
**A.** 0.6 µM

**Q.** And the Activity (MCF7 [12])?
**A.** tde

**Q.** And the Activity (HL-60 [13]; TDE = time-dependent effect)?
**A.** tde

**Q.** And the GI50 [14]?
**A.** 0.241 µM

**Q.** And the GI50 (M14)?
**A.** 0.295 µM

**Q.** And the GI50 (OVCAR-5)?
**A.** 1.8 µM

**Q.** And the GI50 (OVCAR-3)?
**A.** 0.265 µM

**Q.** What about the GI50 (UACC-62) of the same molecule?
**A.** 0.357 µM

**Q.** Which results are given for CC(=O)/C(=C\c1c(-c2ccccc2)[nH]c2ccccc12)S(C)(=O)=O?
**A.** Activity (K562 [1]): Dose-dependent effect; GI50 (K562 [1]): 7.71 µM; GI50 [2]: 1.9 µM; GI50 (786-0): 3.5 µM; GI50 (NCI-H226): 27.1 µM; GI50 (NCI-H460): 2.8 µM; GI50 (CCRF-CEM [3]): 4.7 µM; Activity (K562 [4]; TDE = time-dependent effect): tde; GI50 (MCF7 [5]): 2.7 µM; Activity (MCF7 [6]): Dose-dependent effect; GI50 (MCF7 [6]): > 10 µM; GI50 [7]: 8 µM; GI50 [8]: 6.4 µM; Activity (HL-60 [9]): Dose-dependent effect; GI50 (HL-60 [9]): 2.57 µM; GI50 (SK-MEL-28 [10]): 3.3 µM; GI50 (OVCAR-8): 5.2 µM; GI50 (UO-31): 5.8 µM; GI50 [11]: 3.9 µM; GI50 (NCI-H23): 4 µM; Activity (MCF7 [12]): tde; Activity (HL-60 [13]; TDE = time-dependent effect): tde; GI50 [14]: 1.6 µM; GI50 (M14): 1.6 µM; GI50 (OVCAR-5): 16.1 µM; GI50 (OVCAR-3): 2.3 µM; GI50 (UACC-62): 3.2 µM

**Q.** What does the source list for COc1ccc(-c2[nH]c3ccccc3c2/C=C(\C#N)S(=O)(=O)c2ccccc2)cc1?
**A.** Activity (K562 [1]): Dose-dependent effect; GI50 (K562 [1]): 5.28 µM; EC50 (MRC5): 73 µM; GI50 [2]: 0.299 µM; GI50 (786-0): 1.2 µM; EC50 (WIL2-NS): 0.4 µM; EC50 (DU-145): 2 µM; Activity (K562 [15]): 42.4%; GI50 (NCI-H226): 2.8 µM; GI50 (NCI-H460): 0.404 µM; GI50 (CCRF-CEM [3]): 1.3 µM; EC50 [16]: > 100 µM; Activity (K562 [4]; TDE = time-dependent effect): tde; GI50 (MCF7 [5]): 0.398 µM; Activity (MCF7 [6]): Dose-dependent effect; GI50 (MCF7 [6]): 5.6 µM; GI50 [7]: 1.2 µM; GI50 [8]: 1.3 µM; Activity (HL-60 [9]): Dose-dependent effect; GI50 (HL-60 [9]): 0.66 µM; GI50 (SK-MEL-28 [10]): 1.8 µM; EC50 (MCF7 [17]): > 100 µM; GI50 (OVCAR-8): 1.3 µM; EC50 [18]: 43 µM; GI50 (UO-31): 4.7 µM; EC50 (CCRF-CEM [19]): 0.3 µM; GI50 [11]: 0.5 µM; GI50 (NCI-H23): 0.932 µM; Activity (MCF7 [12]): tde; Activity (HL-60 [13]): 65.5%; Activity (HL-60 [13]; TDE = time-dependent effect): tde; EC50 (SK-MEL-28 [20]): > 100 µM; EC50 (HepG2): 11 µM; GI50 [14]: 0.682 µM; GI50 (M14): 0.383 µM; GI50 (OVCAR-5): 1.9 µM; Activity (Tubulin (Homo sapiens)): Active; GI50 (OVCAR-3): 0.244 µM; GI50 (UACC-62): 0.597 µM; EC50 (CCRF-SB): 0.3 µM
